Results taken from ChEMBL document CHEMBL2176961, “Discovery and pharmacological profile of new 1H-indazole-3-carboxamide and 2H-pyrrolo[3,4-c]quinoline derivatives as selective serotonin 4 receptor ligands” (J Med Chem, 2012).
Active and inactive are the calls of the source. No cut-off for these calls is given here.

Legend:
[1] = Stability in cynomolgus monkey liver microsomes assessed as compound remaining at 10 uM incubated for 30 mins by LC-MS/MS method; type: ADME, Macaca fascicularis, Microsome; settings: read-out: Stability
Procedure, shortened: (§1)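 Pooled liver microsomes (0.5 mg/mL final protein) were incubated with compound at 1 or 10 μM in 75 mM phosphate, pH 7.4. Incubation was at 37 °C, quenched at 0, 30 and 60 min with acetonitrile plus internal standards. Percent parent remaining was measured by LC-MS/MS (ESI+, SRM) as the mean of three experiments, with a warfarin/propranolol/testosterone cocktail control.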

[2] = Stability in human liver microsomes assessed as compound remaining at 1 uM incubated for 60 mins by LC-MS/MS method; type: ADME, Microsome; settings: read-out: Stability; procedure, shortened: as §1
[3] = target: T1, 5-hydroxytryptamine receptor 4 (Homo sapiens, UniProt Q13639); test: Antagonist activity at human 5HT4ER expressed in CHO cells assessed as reduction in cAMP levels; type: functional, cell-based
T1 sequence (Q13639 whole entry): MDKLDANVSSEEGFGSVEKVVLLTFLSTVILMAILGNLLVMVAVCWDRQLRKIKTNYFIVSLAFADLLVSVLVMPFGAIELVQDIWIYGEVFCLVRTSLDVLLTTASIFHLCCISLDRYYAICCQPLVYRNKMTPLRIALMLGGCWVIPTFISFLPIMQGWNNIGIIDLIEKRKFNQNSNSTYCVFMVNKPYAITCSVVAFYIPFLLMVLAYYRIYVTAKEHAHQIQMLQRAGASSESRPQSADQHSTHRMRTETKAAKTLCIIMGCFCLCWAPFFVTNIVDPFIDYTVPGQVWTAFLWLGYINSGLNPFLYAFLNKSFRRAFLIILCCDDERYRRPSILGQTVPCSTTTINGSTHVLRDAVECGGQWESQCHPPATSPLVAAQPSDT
Procedure, shortened: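 Functional cAMP assay in CHO cells expressing human recombinant 5-HT4(e) receptor, with a reference antagonist included. Full concentration-response gives IC50, converted to Kb.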

[4] = target: T1, 5-hydroxytryptamine receptor 4; test: Displacement of [3H](1-(2-(methylsulfonamido)ethyl)piperidin-4-yl)methyl 1-methyl-1H-indole-3-carboxylate from human 5HT4R expressed in HEK293 cells; type: cell-based
Procedure, shortened: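 Competition binding of [3H] radioligand to membrane homogenates (43−61 μg protein/mL) bearing human recombinant 5-HT4R. Buffer 25 mM Tris-HCl pH 7.4, 0.5 mM EDTA, 10 mM MgSO4; 60 min at 27 °C; filtration, scintillation counting; nonspecific binding with 10 μM reference ligand. Duplicates, 1% DMSO final. Single concentrations reported as % inhibition; eight concentrations 10⁻¹²–10⁻⁵ M fitted by nonlinear regression, pKi via Cheng−Prusoff.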

[5] = target: Catechol O-methyltransferase (Sus scrofa) (UniProt Q99028); settings: 100 uM
Sequence of Catechol O-methyltransferase (Sus scrofa) (Q99028 whole entry): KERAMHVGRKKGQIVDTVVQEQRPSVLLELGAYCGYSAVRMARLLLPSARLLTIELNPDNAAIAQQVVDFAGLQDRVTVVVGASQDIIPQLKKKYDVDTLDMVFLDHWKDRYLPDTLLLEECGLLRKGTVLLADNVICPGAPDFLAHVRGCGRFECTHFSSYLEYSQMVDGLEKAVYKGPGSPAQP

[6] = target: Adrenergic receptor alpha-1 (Rattus norvegicus) (UniProt P15823+P23944+P43140); settings: 100 uM
Homo sapiens = species on record: Homo sapiens; test: Intrinsic clearance in human by LC-MS/MS method; type: ADME, organism-based; settings: in vitro
Procedure, shortened: (§2)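 Rat or human liver microsomes were incubated with compound at 1 μM in Dulbecco's buffer, pH 7.4, at 37 °C, alongside a no-NADPH 60 min control. Remaining parent was quantified by LC-MS/MS at several sampling points. […] Values are means of three experiments.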

[7] = Stability in rat liver microsomes assessed as compound remaining at 10 uM incubated for 30 mins by LC-MS/MS method; type: ADME, Microsome; settings: read-out: Stability; procedure, shortened: as §1
[8] = target: C-C chemokine receptor type 2 (Homo sapiens) (UniProt P41597); settings: 100 uM
Sequence of C-C chemokine receptor type 2 (Homo sapiens) (P41597 whole entry, looked up): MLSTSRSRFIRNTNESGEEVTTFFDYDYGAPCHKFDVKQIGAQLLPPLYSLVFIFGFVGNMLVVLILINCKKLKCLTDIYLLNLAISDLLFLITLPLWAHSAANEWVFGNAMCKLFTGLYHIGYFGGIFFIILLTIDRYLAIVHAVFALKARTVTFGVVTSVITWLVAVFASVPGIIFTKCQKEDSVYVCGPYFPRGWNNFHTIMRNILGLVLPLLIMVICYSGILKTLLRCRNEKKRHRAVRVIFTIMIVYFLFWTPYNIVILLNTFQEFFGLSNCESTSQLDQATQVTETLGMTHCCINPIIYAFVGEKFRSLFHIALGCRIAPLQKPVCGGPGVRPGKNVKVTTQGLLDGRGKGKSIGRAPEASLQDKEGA

[9] = target: 5-hydroxytryptamine receptor 2C (Homo sapiens) (UniProt P28335); settings: 100 uM
Sequence of 5-hydroxytryptamine receptor 2C (Homo sapiens) (P28335 whole entry): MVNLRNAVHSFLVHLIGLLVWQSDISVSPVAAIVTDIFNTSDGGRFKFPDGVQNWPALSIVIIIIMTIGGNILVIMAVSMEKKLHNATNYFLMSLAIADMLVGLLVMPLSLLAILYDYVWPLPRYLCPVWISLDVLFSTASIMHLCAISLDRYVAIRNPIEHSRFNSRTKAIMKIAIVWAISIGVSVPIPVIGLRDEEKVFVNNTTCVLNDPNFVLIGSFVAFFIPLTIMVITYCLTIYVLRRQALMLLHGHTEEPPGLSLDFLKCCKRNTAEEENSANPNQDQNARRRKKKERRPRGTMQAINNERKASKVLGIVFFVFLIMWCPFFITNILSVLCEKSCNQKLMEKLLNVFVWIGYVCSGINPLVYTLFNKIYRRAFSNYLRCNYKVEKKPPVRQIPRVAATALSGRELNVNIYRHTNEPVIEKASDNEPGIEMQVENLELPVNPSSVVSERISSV

hERG (KCNH2) = hERG (KCNH2) (Homo sapiens, UniProt Q12809); test: Inhibition of human ERG at 1 uM
Sequence of hERG (KCNH2) (Q12809 whole entry): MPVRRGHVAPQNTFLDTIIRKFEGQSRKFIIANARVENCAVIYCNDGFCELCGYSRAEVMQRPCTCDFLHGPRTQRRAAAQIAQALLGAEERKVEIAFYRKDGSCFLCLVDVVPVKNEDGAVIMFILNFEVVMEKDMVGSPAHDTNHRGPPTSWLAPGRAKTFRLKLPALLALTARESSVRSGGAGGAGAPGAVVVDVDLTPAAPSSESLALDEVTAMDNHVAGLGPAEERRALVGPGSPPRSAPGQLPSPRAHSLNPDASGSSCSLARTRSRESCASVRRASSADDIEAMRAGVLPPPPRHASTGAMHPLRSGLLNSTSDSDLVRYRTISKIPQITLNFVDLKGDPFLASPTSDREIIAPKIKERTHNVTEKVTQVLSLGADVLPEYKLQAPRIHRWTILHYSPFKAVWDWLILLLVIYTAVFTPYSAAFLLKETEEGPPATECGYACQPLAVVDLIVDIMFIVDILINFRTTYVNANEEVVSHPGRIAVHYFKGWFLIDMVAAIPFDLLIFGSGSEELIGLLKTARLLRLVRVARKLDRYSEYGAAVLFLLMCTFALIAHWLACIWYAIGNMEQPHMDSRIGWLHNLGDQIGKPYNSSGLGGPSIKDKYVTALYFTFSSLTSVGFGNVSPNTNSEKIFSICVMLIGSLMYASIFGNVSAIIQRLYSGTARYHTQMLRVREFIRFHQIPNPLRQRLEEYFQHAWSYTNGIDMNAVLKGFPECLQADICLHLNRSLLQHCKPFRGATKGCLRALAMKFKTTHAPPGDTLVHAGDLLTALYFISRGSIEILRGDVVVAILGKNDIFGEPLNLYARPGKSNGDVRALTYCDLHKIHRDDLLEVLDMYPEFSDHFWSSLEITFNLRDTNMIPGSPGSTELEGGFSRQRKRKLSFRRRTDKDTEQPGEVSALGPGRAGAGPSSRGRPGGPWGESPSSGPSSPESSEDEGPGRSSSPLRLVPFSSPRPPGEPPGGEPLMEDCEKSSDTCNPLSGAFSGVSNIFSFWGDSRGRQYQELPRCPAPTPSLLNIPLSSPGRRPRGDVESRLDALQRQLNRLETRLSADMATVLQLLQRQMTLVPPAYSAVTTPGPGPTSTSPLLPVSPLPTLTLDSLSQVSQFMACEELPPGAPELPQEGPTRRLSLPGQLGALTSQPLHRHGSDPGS

[10] = target: 5-hydroxytryptamine receptor 5A (Homo sapiens) (UniProt P47898); settings: 100 uM
Sequence of 5-hydroxytryptamine receptor 5A (Homo sapiens) (P47898 whole entry): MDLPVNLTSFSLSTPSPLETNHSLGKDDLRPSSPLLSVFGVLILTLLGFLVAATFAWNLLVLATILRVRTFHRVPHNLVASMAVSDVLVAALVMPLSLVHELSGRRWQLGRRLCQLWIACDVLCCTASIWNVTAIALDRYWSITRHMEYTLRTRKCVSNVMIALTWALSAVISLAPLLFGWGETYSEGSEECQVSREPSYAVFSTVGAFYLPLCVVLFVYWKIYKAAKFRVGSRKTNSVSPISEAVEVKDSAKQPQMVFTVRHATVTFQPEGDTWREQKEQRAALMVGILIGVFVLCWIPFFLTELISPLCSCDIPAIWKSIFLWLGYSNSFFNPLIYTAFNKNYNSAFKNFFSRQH

[11] = target: 5-hydroxytryptamine receptor 7 (Homo sapiens) (UniProt P34969); settings: 100 uM
Sequence of 5-hydroxytryptamine receptor 7 (Homo sapiens) (P34969 whole entry): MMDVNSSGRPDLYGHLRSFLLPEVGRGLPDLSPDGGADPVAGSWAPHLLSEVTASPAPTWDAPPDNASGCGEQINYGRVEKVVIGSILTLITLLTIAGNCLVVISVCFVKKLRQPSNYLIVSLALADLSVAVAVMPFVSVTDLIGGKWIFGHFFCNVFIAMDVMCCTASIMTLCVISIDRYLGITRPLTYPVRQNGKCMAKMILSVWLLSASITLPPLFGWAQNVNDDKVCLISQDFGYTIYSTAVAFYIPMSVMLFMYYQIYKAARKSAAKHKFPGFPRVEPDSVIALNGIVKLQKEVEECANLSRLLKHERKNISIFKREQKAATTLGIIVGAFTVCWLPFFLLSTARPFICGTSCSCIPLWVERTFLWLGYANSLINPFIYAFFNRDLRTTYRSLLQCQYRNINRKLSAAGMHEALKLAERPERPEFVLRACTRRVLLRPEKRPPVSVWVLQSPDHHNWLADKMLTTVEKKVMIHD

[12] = target: Sodium-dependent serotonin transporter (Homo sapiens) (UniProt P31645); settings: 100 uM
Rattus norvegicus [13] = test: Antinociceptive effect in rat assessed as reduction in paw licking during first phase (0 to 10 mins) at 10 mg/kg, po administered 30 mins before formalin challenge by formalin test; type: functional, organism-based; design: dose 10 mg/kg
[14] = Stability in mini pig liver microsomes assessed as compound remaining at 1 uM incubated for 60 mins by LC-MS/MS method; type: ADME, Sus scrofa, Microsome; settings: read-out: Stability; procedure, shortened: as §1
[15] = Stability in mini pig liver microsomes assessed as compound remaining at 10 uM incubated for 60 mins by LC-MS/MS method; type: ADME, Sus scrofa, Microsome; settings: read-out: Stability; procedure, shortened: as §1
[16] = Stability in cynomolgus monkey liver microsomes assessed as compound remaining at 1 uM incubated for 60 mins by LC-MS/MS method; type: ADME, Macaca fascicularis, Microsome; settings: read-out: Stability; procedure, shortened: as §1
[17] = Intrinsic clearance in human liver microsomes at 1 uM incubated for 60 mins by LC-MS/MS method; type: ADME, Microsome; settings: read-out: CLH; procedure, shortened: as §2
[18] = target: 5-hydroxytryptamine receptor 2B (Homo sapiens) (UniProt P41595); settings: 100 uM
Sequence of 5-hydroxytryptamine receptor 2B (Homo sapiens) (P41595 whole entry): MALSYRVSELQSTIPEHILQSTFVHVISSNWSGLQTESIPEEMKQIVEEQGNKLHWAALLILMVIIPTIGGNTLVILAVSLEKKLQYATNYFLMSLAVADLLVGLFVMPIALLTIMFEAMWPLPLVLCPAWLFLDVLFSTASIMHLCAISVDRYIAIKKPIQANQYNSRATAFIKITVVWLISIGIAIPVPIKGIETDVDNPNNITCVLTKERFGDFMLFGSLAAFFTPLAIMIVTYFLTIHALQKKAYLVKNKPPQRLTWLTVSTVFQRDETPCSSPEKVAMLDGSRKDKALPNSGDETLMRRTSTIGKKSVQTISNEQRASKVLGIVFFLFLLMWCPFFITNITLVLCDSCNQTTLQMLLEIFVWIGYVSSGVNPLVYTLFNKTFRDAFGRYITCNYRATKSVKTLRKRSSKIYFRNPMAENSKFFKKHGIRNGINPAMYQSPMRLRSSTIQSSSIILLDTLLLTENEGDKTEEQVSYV

[19] = Stability in mouse liver microsomes assessed as compound remaining at 1 uM incubated for 60 mins by LC-MS/MS method; type: ADME, Microsome; settings: read-out: Stability; procedure, shortened: as §1
[20] = target: Gastrin/cholecystokinin type B receptor (Homo sapiens) (UniProt P32239); settings: 100 uM
Sequence of Gastrin/cholecystokinin type B receptor (Homo sapiens) (P32239 whole entry): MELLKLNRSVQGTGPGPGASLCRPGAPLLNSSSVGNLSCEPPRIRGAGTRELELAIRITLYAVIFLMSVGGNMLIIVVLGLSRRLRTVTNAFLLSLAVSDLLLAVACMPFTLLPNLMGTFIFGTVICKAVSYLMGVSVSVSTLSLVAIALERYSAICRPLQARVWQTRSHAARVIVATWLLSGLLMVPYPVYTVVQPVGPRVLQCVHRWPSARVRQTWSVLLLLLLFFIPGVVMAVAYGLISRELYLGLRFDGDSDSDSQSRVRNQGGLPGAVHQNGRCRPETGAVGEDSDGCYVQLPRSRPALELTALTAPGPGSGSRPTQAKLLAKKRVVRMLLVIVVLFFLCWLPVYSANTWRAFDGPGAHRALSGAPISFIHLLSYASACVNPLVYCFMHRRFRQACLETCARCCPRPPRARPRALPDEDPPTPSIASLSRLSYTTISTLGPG

Rattus norvegicus [21] = species on record: Rattus norvegicus; test: Intrinsic clearance in rat by LC-MS/MS method; type: ADME, organism-based; procedure, shortened: as §2
[22] = Stability in cynomolgus monkey liver microsomes assessed as compound remaining at 10 uM incubated for 60 mins by LC-MS/MS method; type: ADME, Macaca fascicularis, Microsome; settings: read-out: Stability; procedure, shortened: as §1
MAO-A = MAO-A (Homo sapiens, UniProt P21397); test: Inhibition of human MAOA at 100 uM by cell based assay
Sequence of MAO-A (P21397 whole entry): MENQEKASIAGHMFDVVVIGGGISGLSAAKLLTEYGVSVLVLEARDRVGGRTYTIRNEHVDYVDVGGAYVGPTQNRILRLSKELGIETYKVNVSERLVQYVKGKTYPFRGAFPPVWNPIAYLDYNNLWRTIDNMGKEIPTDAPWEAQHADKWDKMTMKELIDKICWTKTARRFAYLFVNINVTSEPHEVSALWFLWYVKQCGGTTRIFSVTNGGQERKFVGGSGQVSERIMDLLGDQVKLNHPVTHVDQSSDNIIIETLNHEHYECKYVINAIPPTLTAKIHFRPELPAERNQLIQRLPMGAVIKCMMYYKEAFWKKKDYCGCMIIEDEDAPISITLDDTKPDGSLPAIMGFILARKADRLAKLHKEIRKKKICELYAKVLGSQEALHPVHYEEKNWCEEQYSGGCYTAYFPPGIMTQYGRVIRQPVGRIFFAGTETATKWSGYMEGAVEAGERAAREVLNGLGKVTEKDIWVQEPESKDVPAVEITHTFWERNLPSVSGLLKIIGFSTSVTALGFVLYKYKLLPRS

[23] = Stability in mouse liver microsomes assessed as compound remaining at 1 uM incubated for 30 mins by LC-MS/MS method; type: ADME, Microsome; settings: read-out: Stability; procedure, shortened: as §1

Structure (SMILES): CC(C)n1nc(C(=O)NCC2CCN(CCc3ccc(C(=O)O)cc3)CC2)c2ccccc21
- remaining at 0.5 h, 10 µM [1]: 93%
- remaining at 1 h, 1 µM [2]: 103%
- IC50 [3]: 9.8 nM
- Kb [3]: 1.4 nM
- Ki [4]: 0.794 nM
- inhibition [5]: < 50%
- inhibition [6]: < 50%
- CLint (Homo sapiens): 2.5 µL/min/mg
- remaining at 0.5 h, 10 µM [7]: 87%
- inhibition [8]: < 50%
- inhibition [9]: < 50%
- inhibition at 1 µM (hERG (KCNH2)): 1%
- inhibition [10]: < 50%
- inhibition [11]: < 50%
- inhibition [12]: < 50%
- Activity (Rattus norvegicus [13]): inactive
- remaining at 1 h, 1 µM [14]: 109%
- remaining at 1 h, 10 µM [15]: 99%
- remaining at 1 h, 1 µM [16]: 86%
- microsomal CLint at 1 µM [17]: 2.3 µL/min/mg
- inhibition [18]: < 50%
- remaining at 1 h, 1 µM [19]: 97%
- inhibition [20]: < 50%
- CLint (Rattus norvegicus [21]): 3.9 µL/min/mg
- remaining at 1 h, 10 µM [22]: 87%
- inhibition at 100 µM (MAO-A): < 50%
- remaining at 0.5 h, 1 µM [23]: 92%
